As a reminder, the pIC50 is the IC50 on a negative log10 scale, so that one unit is a factor of ten.

pIC50: −log10 of the molar value.

Experimental findings from ChEMBL document CHEMBL3593159, “Identification of 5-nitrofuran-2-amide derivatives that induce apoptosis in triple negative breast cancer cells by activating C/EBP-homologous protein expression” (Bioorg Med Chem, 2015) are described below.

For one experiment, the system named is HCC1806. In words: Cytotoxicity against human HCC1806 cells assessed as reduction in cell viability incubated for 3 days by cell-titer-Glo reagent based assay. In kind it is functional. To be noted: for pIC50: HCC1806, 72 h. The method, boiled down:
(§1)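 Viability by CellTiter-Glo (ATP read-out). Cells plated at 3 × 10³/well in 384-well format overnight, then exposed to compound over a range (0.125–20 µM for initial series) for 3 d in RPMI 1640 with 10% FBS at 37°C, 5% CO₂. IC₅₀ fitted from dose–response curve.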

A further experiment deals with HCC1143. Briefly: Cytotoxicity against human HCC1143 cells assessed as reduction in cell viability incubated for 3 days by cell-titer-Glo reagent based assay. In kind it is functional. To be noted: for pIC50: HCC1143, 72 h. An outline of the steps:
as §1

A further experiment relates to HCC38. Briefly: Cytotoxicity against human HCC38 cells assessed as reduction in cell viability incubated for 3 days by cell-titer-Glo reagent based assay. To be noted: for pIC50: HCC38, 72 h. The format is functional. An outline of the steps:
as §1

Another experiment deals with HEK-293T. In words: Increase in CHOP expression in HEK293T cells stably transfected with luciferase gene at 10 uM incubated for 24 hrs by luciferase reporter gene assay. In kind it is functional, Homo sapiens. An outline of the steps:
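HEK293T cells stably carrying CHOP-, ERSE- or UPRE-luciferase reporters plated 7 × 10³/well in 384-well plates, after 16 h given compound (10 µM), tunicamycin 1 µg/mL or DMSO for 24 h; luciferase by Bright-Glo. Means of 4 replicate wells, representative of 3 experiments.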
(Reporter assays use an easily measured gene product as a stand-in for the process of interest.)

For a further experiment, the system named is HEK293. Briefly: Increase in CHOP mRNA expression in HEK293 cells at 10 uM incubated for 24 hrs by qRT-PCR method. The format is functional, Homo sapiens. The method, boiled down: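 HEK293 cells given 10 µM compound or DMSO for 24 h; CHOP mRNA by qRT-PCR. Means of 3 replicate wells, 3 independent experiments, Student's t-test vs control.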
In general terms: Real-time PCR tracks product formation cycle by cycle.

For `COc1ccc(Cl)cc1NC(=O)c1ccc([N+](=O)[O-])o1`, in the experiment on HCC1806, the pIC50 was 5.15.
The same measure, in the same setting: next, `O=C(Nc1ccc(N2CCOCC2)c(Br)c1)c1ccco1`: < 4.40.
Take `O=C(Nc1ccc(N2CCCCC2)c(Cl)c1)c1ccc([N+](=O)[O-])o1`: the values for the pIC50 in the experiment on HCC1143, in the experiment on HCC1806 and with HCC38 were 5.35, 5.46 and 5.42, respectively.
Regarding `Cc1cc(NC(=O)c2ccc([N+](=O)[O-])o2)c(C)cc1I`, in the experiment on HCC1806, the pIC50 was 5.52.
For `Cc1cccc(NC(=O)c2ccc([N+](=O)[O-])o2)c1C`, the pIC50 with HCC1806 is 5.01.
With `O=C(Nc1ccc(N2CCOCC2)c(Cl)c1)c1ccc([N+](=O)[O-])o1`, the pIC50 in the experiment on HCC1143 was 5.60; with HCC1806, 5.59; with HCC38, 5.70.
As to `O=C(Nc1ccc(I)cc1)c1ccc([N+](=O)[O-])o1`, the Activity entry in the experiment on HCC1143, with HCC1806 and with HCC38 was “Dose-dependent effect” throughout. The figures for the pIC50 with HCC1143, with HCC1806 and in the experiment with HCC38 were 5.02, 5.21 and 5.06, respectively. Moreover, the results for the “fold change (FC)” value with HEK-293T and in the experiment with HEK293 were 24 and 30, respectively.
As to `O=C(Nc1ccc(Cl)cc1)c1ccc([N+](=O)[O-])o1`, the negative-log IC50 (pIC50) in the experiment with HCC1806 is 5.29.
As for `O=C(Nc1ccc(N2CCOCC2)cc1)c1ccc([N+](=O)[O-])o1`, the pIC50 was 5.64 in the experiment on HCC1143, 5.82 with HCC1806 and 5.51 in the experiment on HCC38.
Take `O=C(Nc1ccc(N2CCN(Cc3ccccc3F)CC2)cc1)c1ccc([N+](=O)[O-])o1`: the pIC50 is 5.42 in the experiment with HCC1143, 5.52 in the experiment with HCC1806 and 5.72 in the experiment on HCC38.
